Results published in ChEMBL document CHEMBL1155528, “1,4-dihydropyrazolo[4,3-d]imidazole phenyl derivatives: a novel type II Raf kinase inhibitors” (Bioorg Med Chem Lett, 2010).
Calls of active or inactive are those of the source. No cut-off for these calls is given here.

Legend:
[1] = (§1) Antiproliferative activity against human WM3629 cells after 24 hrs by MTT assay; assay type: functional; details: WM3629, 24 h
Summary of the method: (§2)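 WM3629 cells (Wistar Institute) were kept in Tu2% medium. GI50 was determined by MTT as for A375P: 5 × 10³ cells/well, 24 h settling, 12-point threefold serial dilutions, and absorbance at 590 nm.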

[2] = target: T1, RAF proto-oncogene serine/threonine-protein kinase (Homo sapiens, UniProt P04049); test: Inhibition of human cRAF using [33P-ATP] as a substrate by scintillation counting
T1 sequence (P04049 whole entry): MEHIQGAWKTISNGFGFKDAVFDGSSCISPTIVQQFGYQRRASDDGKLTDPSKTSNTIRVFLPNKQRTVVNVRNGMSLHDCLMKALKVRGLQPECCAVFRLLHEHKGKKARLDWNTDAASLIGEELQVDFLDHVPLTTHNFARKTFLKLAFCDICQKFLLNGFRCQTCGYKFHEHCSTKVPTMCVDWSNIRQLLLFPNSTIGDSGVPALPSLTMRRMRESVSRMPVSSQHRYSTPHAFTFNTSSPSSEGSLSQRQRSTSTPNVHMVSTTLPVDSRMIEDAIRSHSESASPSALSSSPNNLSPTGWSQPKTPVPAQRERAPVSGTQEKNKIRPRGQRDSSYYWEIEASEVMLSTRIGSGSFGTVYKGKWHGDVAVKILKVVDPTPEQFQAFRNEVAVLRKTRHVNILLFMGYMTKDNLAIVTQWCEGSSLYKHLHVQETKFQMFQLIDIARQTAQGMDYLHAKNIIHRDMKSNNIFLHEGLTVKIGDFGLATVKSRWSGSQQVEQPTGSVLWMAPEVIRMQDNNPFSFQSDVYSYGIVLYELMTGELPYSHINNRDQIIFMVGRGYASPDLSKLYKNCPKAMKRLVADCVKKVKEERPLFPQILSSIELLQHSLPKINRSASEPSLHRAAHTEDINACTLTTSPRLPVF
Summary of the method: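 Run 40 min at room temperature, then stopped with 3% phosphoric acid. Spotted on P30 filter mat, washed in 75 mM phosphoric acid and methanol, dried, and scintillation-counted. IC50 came from a profiler service.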

[3] = (§3) Antiproliferative activity against human A375P cells after 24 hrs by MTT assay; assay type: functional
Summary of the method: (§4)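 A375P cells (ATCC) grown in DMEM with 10% FBS and 1% penicillin/streptomycin at 37 °C, 5% CO2. Detached with 0.05% trypsin–0.02% EDTA, seeded at 5 × 10³ cells/well, and left 24 h before 12-point threefold serial dilutions were added. Viability was read by MTT reduction (CellTiter 96) at 590 nm, and GI50 was derived.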

[4] = tested on: WM3629; test: as §1; assay type: functional; summary of the method: as §2
[5] = tested on: A375P; test: as §3; assay type: functional; summary of the method: as §4
[6] = target: Tyrosine-protein kinase JAK2 (Homo sapiens) (UniProt O60674); test: Inhibition of human JAK2; details: concentration not given here
Summary of the method: (§5)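 Tested in an outsourced 30-kinase profiling service panel at a single concentration of 10, with percent inhibition reported.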

[7] = target: Serine/threonine-protein kinase PLK1 (Homo sapiens) (UniProt P53350); test: Inhibition of human PLK1; details: concentration not given here; summary of the method: as §5
[8] = target: BDNF/NT-3 growth factors receptor (Homo sapiens) (UniProt Q16620); test: Inhibition of human TrkB; details: concentration not given here; summary of the method: as §5
[9] = target: Tyrosine-protein kinase receptor UFO (Homo sapiens) (UniProt P30530); test: Inhibition of human AXL; details: concentration not given here; summary of the method: as §5
[10] = target: Insulin-like growth factor 1 receptor (Homo sapiens) (UniProt P08069); test: Inhibition of human IGF1R; details: concentration not given here; summary of the method: as §5
[11] = target: Fibroblast growth factor receptor 1 (Homo sapiens) (UniProt P11362); test: Inhibition of human FGFR1; details: concentration not given here; summary of the method: as §5
[12] = target: Casein kinase II (Homo sapiens) (UniProt P67870+P68400+P19784); test: Inhibition of human CK2; assay type: protein-complex assay; details: concentration not given here; summary of the method: as §5
[13] = target: Ribosomal protein S6 kinase beta-1 (Homo sapiens) (UniProt P23443); test: Inhibition of human p701S6K; details: concentration not given here; summary of the method: as §5
[14] = target: Cyclin-dependent kinase 2/cyclin E1 (Homo sapiens) (UniProt P24864+P24941); test: Inhibition of human CDK2/cyclin E; assay type: protein-complex assay; details: concentration not given here; summary of the method: as §5
[15] = target: Ephrin type-A receptor 1 (Homo sapiens) (UniProt P21709); test: Inhibition of human EphA1; details: concentration not given here; summary of the method: as §5
Sequence of Ephrin type-A receptor 1 (Homo sapiens) (P21709 whole entry): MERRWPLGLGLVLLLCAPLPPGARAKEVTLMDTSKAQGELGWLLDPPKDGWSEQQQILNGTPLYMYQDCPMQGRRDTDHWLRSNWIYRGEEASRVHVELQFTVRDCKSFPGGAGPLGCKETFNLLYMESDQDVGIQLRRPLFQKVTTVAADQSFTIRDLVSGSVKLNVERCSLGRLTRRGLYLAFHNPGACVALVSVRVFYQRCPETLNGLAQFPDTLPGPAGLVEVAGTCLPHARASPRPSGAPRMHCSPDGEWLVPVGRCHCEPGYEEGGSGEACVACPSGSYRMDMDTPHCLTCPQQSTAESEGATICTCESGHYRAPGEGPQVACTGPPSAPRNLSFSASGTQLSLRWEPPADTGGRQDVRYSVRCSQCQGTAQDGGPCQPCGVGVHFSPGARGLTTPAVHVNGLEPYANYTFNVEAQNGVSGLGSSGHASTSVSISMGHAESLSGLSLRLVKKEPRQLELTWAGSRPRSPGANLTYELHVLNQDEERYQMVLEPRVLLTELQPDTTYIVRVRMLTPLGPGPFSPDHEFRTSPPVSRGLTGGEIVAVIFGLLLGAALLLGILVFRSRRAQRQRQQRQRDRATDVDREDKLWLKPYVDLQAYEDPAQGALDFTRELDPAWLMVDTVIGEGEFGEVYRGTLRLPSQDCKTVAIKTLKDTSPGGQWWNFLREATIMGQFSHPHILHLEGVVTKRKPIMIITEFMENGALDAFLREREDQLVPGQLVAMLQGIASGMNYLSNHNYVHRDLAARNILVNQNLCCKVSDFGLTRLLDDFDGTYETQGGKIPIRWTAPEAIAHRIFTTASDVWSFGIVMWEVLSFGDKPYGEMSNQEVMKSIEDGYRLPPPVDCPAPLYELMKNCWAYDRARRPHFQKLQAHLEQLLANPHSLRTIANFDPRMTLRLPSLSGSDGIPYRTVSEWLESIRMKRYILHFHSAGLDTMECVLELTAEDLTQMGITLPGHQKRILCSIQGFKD

[16] = target: Tyrosine-protein kinase SYK (Homo sapiens) (UniProt P43405); test: Inhibition of human SYK; details: concentration not given here
[17] = target: Insulin receptor (Homo sapiens) (UniProt P06213); test: Inhibition of human IR; details: concentration not given here; summary of the method: as §5
[18] = target: Cytoplasmic tyrosine-protein kinase BMX (Homo sapiens) (UniProt P51813); test: Inhibition of human BMX; details: concentration not given here; summary of the method: as §5
Sequence of Cytoplasmic tyrosine-protein kinase BMX (Homo sapiens) (P51813 whole entry): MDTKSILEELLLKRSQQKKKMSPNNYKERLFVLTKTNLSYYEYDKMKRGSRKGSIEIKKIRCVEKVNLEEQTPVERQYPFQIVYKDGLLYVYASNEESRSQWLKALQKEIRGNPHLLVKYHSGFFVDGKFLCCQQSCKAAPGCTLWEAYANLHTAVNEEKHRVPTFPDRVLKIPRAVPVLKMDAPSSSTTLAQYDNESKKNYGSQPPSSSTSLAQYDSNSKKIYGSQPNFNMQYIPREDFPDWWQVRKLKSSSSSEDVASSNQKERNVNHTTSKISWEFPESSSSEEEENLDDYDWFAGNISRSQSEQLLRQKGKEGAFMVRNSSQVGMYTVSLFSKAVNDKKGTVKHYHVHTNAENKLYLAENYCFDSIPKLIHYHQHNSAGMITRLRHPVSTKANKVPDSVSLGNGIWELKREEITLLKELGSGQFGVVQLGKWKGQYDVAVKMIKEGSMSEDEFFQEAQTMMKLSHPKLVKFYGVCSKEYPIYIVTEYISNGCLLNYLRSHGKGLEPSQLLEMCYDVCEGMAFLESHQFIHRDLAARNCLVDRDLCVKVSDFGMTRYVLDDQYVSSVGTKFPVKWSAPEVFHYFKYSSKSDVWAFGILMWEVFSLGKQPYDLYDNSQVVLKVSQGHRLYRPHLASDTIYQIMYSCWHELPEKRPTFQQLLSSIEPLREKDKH

[19] = organism: Rattus norvegicus; test: Inhibition of rat AMPK; details: concentration not given here
Summary of the method: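 Part of an outsourced radiometric kinase panel of 30 kinases, tested at a single concentration of 10 µM. Read-out is percent inhibition of kinase activity.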

[20] = target: Mast/stem cell growth factor receptor Kit (Homo sapiens) (UniProt P10721); test: Inhibition of human cKIT; details: concentration not given here; summary of the method: as §5
[21] = target: Vascular endothelial growth factor receptor 2 (Homo sapiens) (UniProt P35968); test: Inhibition of human KDR; details: concentration not given here; summary of the method: as §5
[22] = target: Aurora kinase A (Homo sapiens) (UniProt O14965); test: Inhibition of human aurora A; details: concentration not given here; summary of the method: as §5
[23] = target: Tyrosine-protein kinase ABL1 (Homo sapiens) (UniProt P00519); test: Inhibition of human ABL; details: concentration not given here; summary of the method: as §5
[24] = target: Proto-oncogene tyrosine-protein kinase Src (Homo sapiens) (UniProt P12931); test: Inhibition of human cSRC; details: concentration not given here; summary of the method: as §5
Sequence of Proto-oncogene tyrosine-protein kinase Src (Homo sapiens) (P12931 2-536 limits assumed): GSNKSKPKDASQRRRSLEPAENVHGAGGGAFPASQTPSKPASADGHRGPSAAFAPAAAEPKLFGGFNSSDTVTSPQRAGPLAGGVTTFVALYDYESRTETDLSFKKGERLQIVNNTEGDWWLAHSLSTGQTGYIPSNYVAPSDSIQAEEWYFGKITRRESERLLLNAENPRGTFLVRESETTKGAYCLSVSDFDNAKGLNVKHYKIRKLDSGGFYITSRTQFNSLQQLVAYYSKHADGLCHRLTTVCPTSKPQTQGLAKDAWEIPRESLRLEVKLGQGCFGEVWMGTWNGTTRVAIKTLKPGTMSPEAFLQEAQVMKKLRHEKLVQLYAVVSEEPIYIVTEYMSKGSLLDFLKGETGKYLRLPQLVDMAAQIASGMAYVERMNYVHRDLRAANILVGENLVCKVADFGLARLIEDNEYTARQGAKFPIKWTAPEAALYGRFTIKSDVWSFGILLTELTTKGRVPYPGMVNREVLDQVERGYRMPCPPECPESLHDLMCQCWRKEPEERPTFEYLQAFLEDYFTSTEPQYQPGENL

[25] = target: ALK tyrosine kinase receptor (Homo sapiens) (UniProt Q9UM73); test: Inhibition of human ALK; details: concentration not given here; summary of the method: as §5
[26] = target: Inhibitor of nuclear factor kappa-B kinase subunit beta (Homo sapiens) (UniProt O14920); test: Inhibition of human IKK-beta; details: concentration not given here; summary of the method: as §5
[27] = target: Tyrosine-protein kinase BTK (Homo sapiens) (UniProt Q06187); test: Inhibition of human BTK; details: concentration not given here; summary of the method: as §5
[28] = target: Platelet-derived growth factor receptor alpha (Homo sapiens) (UniProt P16234); test: Inhibition of human PDGFRalpha; details: concentration not given here; summary of the method: as §5
Sequence of Platelet-derived growth factor receptor alpha (Homo sapiens) (P16234 whole entry): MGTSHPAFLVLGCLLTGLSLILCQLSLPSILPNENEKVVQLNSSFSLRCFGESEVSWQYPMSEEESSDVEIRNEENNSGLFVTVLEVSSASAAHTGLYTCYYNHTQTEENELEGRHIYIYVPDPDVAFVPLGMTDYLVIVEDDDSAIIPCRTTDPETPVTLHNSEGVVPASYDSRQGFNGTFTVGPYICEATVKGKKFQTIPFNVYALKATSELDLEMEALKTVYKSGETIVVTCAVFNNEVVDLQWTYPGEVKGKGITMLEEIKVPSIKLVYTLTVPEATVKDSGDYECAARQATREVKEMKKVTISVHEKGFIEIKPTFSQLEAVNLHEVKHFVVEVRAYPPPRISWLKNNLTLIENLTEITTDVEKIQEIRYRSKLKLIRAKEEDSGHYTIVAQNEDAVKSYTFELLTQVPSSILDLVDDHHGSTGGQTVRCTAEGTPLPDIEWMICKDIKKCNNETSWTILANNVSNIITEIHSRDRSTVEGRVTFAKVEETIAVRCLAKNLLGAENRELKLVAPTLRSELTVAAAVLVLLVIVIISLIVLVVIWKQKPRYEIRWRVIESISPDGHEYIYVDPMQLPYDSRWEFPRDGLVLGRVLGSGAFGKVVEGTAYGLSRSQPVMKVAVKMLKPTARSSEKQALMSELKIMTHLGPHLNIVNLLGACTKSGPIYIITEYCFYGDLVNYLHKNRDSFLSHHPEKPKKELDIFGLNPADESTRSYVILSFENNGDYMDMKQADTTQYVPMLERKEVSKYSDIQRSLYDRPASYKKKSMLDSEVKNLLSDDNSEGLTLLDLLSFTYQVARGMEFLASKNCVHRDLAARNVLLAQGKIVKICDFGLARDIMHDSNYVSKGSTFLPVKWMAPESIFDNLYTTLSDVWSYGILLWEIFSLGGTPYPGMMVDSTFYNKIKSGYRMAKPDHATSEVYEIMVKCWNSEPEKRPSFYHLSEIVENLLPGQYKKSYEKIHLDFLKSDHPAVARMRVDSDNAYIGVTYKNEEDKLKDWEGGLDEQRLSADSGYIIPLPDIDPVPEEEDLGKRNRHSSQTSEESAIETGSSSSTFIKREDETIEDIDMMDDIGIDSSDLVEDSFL

[29] = target: T1, RAF proto-oncogene serine/threonine-protein kinase; test: Inhibition of human RAF; details: concentration not given here
Summary of the method: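 Human C-Raf (5–10 mU) incubated with 0.66 mg/mL myelin basic protein in 25 mM Tris pH 7.5, 0.02 mM EGTA, 10 mM Mg acetate. Spotted on P30 filter, washed in 75 mM phosphoric acid and methanol, then scintillation counted. Outsourced profiling service.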

[30] = target: Receptor-type tyrosine-protein kinase FLT3 (Homo sapiens) (UniProt P36888); test: Inhibition of human Flt3; details: concentration not given here; summary of the method: as §5
[31] = target: Hepatocyte growth factor receptor (Homo sapiens) (UniProt P08581); test: Inhibition of human Met; details: concentration not given here; summary of the method: as §5
[32] = target: Angiopoietin-1 receptor (Homo sapiens) (UniProt Q02763); test: Inhibition of human Tie2; details: concentration not given here; summary of the method: as §5
Sequence of Angiopoietin-1 receptor (Homo sapiens) (Q02763 whole entry): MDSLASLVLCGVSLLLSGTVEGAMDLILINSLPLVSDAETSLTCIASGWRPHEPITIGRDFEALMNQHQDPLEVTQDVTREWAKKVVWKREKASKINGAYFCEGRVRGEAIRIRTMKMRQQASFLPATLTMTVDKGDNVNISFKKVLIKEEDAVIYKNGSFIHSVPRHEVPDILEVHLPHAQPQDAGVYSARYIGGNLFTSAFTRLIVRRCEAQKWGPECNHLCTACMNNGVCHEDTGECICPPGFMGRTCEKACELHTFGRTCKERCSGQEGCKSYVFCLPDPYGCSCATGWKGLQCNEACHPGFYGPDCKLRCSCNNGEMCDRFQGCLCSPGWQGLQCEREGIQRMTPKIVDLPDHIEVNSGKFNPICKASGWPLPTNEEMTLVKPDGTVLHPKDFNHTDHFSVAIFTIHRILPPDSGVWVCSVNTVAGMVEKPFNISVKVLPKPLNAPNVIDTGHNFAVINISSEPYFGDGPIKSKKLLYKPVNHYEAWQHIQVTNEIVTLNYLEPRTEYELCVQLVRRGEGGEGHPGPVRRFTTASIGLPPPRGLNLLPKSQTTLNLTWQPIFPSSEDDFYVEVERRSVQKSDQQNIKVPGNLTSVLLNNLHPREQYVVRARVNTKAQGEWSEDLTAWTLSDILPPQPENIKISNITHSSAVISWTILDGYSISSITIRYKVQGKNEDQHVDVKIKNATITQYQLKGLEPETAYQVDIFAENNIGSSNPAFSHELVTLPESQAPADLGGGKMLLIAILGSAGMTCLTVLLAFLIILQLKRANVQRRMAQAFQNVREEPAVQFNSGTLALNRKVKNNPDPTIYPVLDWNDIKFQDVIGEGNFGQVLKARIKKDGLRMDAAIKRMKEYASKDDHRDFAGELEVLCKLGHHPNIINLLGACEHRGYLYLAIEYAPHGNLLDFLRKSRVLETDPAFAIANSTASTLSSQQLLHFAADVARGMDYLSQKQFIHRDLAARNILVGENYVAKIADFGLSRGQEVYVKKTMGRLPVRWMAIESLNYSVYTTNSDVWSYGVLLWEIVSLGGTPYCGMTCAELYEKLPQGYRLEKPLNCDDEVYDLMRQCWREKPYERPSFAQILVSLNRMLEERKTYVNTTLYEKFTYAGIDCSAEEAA

[33] = target: Cyclin-dependent kinase 5/CDK5 activator 1 (Homo sapiens) (UniProt Q00535+Q15078); test: Inhibition of human CDK5/p35; assay type: protein-complex assay; details: concentration not given here; summary of the method: as §5
[34] = target: Macrophage colony-stimulating factor 1 receptor (Homo sapiens) (UniProt P07333); test: Inhibition of human FMS; details: concentration not given here; summary of the method: as §5

Cc1cc(NC(=O)Nc2cc(Cl)cc(C(F)(F)F)c2)ccc1-c1nc2c(cnn2Cc2ccccc2)n1C
GI50 [1]: 0.56 µM | IC50 [2]: Not Active | GI50 [3]: 4.16 µM

Cc1ccc2nc(NC(=O)Nc3ccc(-c4nc5[nH]ncc5[nH]4)c(C)c3)sc2c1
GI50 [4]: inactive | GI50 [5]: inactive

COc1ccc(Cn2ncc3[nH]c(-c4ccc(NC(=O)Nc5cc(N6CCOCC6)cc(C(F)(F)F)c5)cc4C)nc32)cc1
GI50 [1]: > 100 µM | GI50 [3]: > 100 µM

Cc1ccc(NC(=O)c2cc(N3CCOCC3)cc(C(F)(F)F)c2)cc1-c1nc2[nH]ncc2[nH]1
GI50 [4]: inactive | GI50 [5]: inactive

Cc1ccc(NC(=O)Nc2c(F)cc(F)c(C)c2F)cc1-c1nc2c(cnn2Cc2ccccc2)[nH]1
GI50 [1]: 1.29 µM | GI50 [3]: 7.73 µM

Cc1ccc(NC(=O)Nc2cccc(Cl)c2Cl)cc1-c1nc2[nH]ncc2[nH]1
GI50 [4]: inactive | GI50 [5]: inactive

COc1ccc(Cn2ncc3[nH]c(-c4cc(NC(=O)Nc5cc(Cl)cc(C(F)(F)F)c5)ccc4C)nc32)cc1
GI50 [1]: > 100 µM | GI50 [3]: > 100 µM

Cc1cn(-c2cc(NC(=O)Nc3ccc(-c4nc5[nH]ncc5[nH]4)c(C)c3)cc(C(F)(F)F)c2)cn1
inhibition [6]: 0% | inhibition [7]: 8% | inhibition [8]: 62% | inhibition [9]: 6% | inhibition [10]: 35% | inhibition [11]: 26% | inhibition [12]: 8% | inhibition [13]: 4% | inhibition [14]: 33% | inhibition [15]: 30% | inhibition [16]: 16% | inhibition [17]: 0% | inhibition [18]: 16% | inhibition [19]: 5% | GI50 [1]: 0.86 µM | inhibition [20]: 0% | inhibition [21]: 8% | inhibition [22]: 10% | inhibition [23]: 37% | inhibition [24]: 20% | inhibition [25]: 61% | inhibition [26]: 16% | inhibition [27]: 10% | inhibition [28]: 0% | inhibition [29]: 96% | inhibition [30]: 53% | inhibition [31]: 0% | inhibition [32]: 82% | inhibition [33]: 0% | inhibition [34]: 42% | IC50 ([2]; read-out: IC50): 0.05 µM | GI50 [3]: 2.24 µM

Cc1ccc(NC(=O)Nc2cc(Cl)cc(C(F)(F)F)c2)cc1-c1nc2c(cnn2Cc2ccccc2)[nH]1
GI50 [1]: 0.85 µM | IC50 ([2]; read-out: IC50): 0.076 µM | GI50 [3]: 3.79 µM

Cc1c(F)cc(F)c(NC(=O)Nc2ccc(-c3nc4c(cnn4Cc4ccccc4)[nH]3)cc2)c1F
GI50 [1]: 0.98 µM | GI50 [3]: 51.7 µM

Cc1cc(NC(=O)Nc2cc(N3CCOCC3)cc(C(F)(F)F)c2)ccc1-c1nc2[nH]ncc2[nH]1
GI50 [4]: inactive | GI50 [3]: > 100 µM

Cc1ccc(NC(=O)Nc2cc(Cl)cc(C(F)(F)F)c2)cc1-c1nc2[nH]ncc2[nH]1
GI50 [1]: > 100 µM | GI50 [3]: > 100 µM

Cc1cc(NC(=O)Nc2cccc(Cl)c2Cl)ccc1-c1nc2[nH]ncc2[nH]1
GI50 [4]: inactive | GI50 [5]: inactive

COc1ccc(Cn2ncc3[nH]c(-c4ccc(NC(=O)Nc5nc6ccc(C)cc6s5)cc4C)nc32)cc1
GI50 [4]: inactive | GI50 [5]: inactive

Cc1ccc(NC(=O)Nc2cc(N3CCOCC3)cc(C(F)(F)F)c2)cc1-c1nc2c(cnn2Cc2ccccc2)n1C
GI50 [1]: > 100 µM | GI50 [3]: > 100 µM

Cc1ccc(NC(=O)Nc2cc(Cl)cc(C(F)(F)F)c2)cc1-c1nc2c(cnn2Cc2ccccc2)n1C
GI50 [1]: 5.85 µM | GI50 [3]: 56.3 µM

CNC(=O)c1cc(Oc2ccc(NC(=O)Nc3ccc(Cl)c(C(F)(F)F)c3)cc2)ccn1 [SORAFENIB]
GI50 [1]: 0.65 µM | GI50 [3]: 5.58 µM

Cc1ccc(NC(=O)Nc2cc(N3CCOCC3)cc(C(F)(F)F)c2)cc1-c1nc2c(cnn2Cc2ccccc2)[nH]1
GI50 [1]: 0.72 µM | IC50 ([2]; read-out: IC50): 0.156 µM | GI50 [3]: 4.29 µM

Cc1cc(NC(=O)Nc2cc(Cl)cc(C(F)(F)F)c2)ccc1-c1nc2[nH]ncc2[nH]1
GI50 [1]: 14.4 µM | GI50 [3]: > 100 µM

COc1ccc(Cn2ncc3c2nc(-c2ccc(NC(=O)Nc4cc(Cl)cc(C(F)(F)F)c4)cc2C)n3C)cc1
GI50 [1]: 3.77 µM | GI50 [3]: 51.5 µM

O=C(Nc1ccc(-c2nc3c(cnn3Cc3ccccc3)[nH]2)cc1)Nc1ccc(Cl)c(Cl)c1
GI50 [1]: 42.8 µM | GI50 [3]: > 100 µM

COc1ccc(Cn2ncc3[nH]c(-c4cc(NC(=O)Nc5c(F)cc(F)c(C)c5F)ccc4C)nc32)cc1
GI50 [1]: > 100 µM | GI50 [3]: > 100 µM

O=C(Nc1ccc(-c2nc3c(cnn3Cc3ccccc3)[nH]2)cc1)Nc1cc(Cl)cc(C(F)(F)F)c1
GI50 [1]: 0.75 µM | IC50 ([2]; read-out: IC50): 0.37 µM | GI50 [3]: 6.65 µM

COc1ccc(Cn2ncc3[nH]c(-c4cc(NC(=O)Nc5ccc(Cl)c(Cl)c5)ccc4C)nc32)cc1
GI50 [1]: 1.35 µM | IC50 ([2]; read-out: IC50): 0.839 µM | GI50 [3]: 15.3 µM

Cc1ccc(NC(=O)c2cc(Cl)cc(C(F)(F)F)c2)cc1-c1nc2c(cnn2Cc2ccccc2)[nH]1
GI50 [1]: 1.14 µM | IC50 ([2]; read-out: IC50): 0.146 µM | GI50 [3]: 2.06 µM
